{"data": "Measurements gathered from unrelated publications", "target": "Megakaryocyte-associated tyrosine-protein kinase (MATK, Homo sapiens, UniProt P42679)", "Residues used in one study (P42679 1-507)": "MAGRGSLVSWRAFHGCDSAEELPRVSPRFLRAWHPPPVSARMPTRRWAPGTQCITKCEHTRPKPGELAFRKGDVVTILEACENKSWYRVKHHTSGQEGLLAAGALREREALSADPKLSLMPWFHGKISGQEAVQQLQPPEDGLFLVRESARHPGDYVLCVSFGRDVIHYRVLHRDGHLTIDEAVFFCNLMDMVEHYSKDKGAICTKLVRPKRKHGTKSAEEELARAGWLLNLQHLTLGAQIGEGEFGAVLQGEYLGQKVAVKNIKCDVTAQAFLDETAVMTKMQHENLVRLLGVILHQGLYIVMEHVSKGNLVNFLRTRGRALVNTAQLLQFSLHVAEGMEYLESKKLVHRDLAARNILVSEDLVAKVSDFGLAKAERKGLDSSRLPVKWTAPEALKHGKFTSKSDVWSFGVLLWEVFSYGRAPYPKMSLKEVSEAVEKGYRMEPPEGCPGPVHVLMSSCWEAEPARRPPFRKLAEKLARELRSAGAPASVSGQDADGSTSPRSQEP", "note": "Compare with care: the assays were run in different laboratories."}
{"SMILES": "O=C(O)[C@@H]1[C@@H](Cn2nnc3ccccc3c2=O)CC[C@H]1C(=O)c1ccc(OCCC2CCOCC2)cc1", "test": "cell-free assay, competition with immobilised ligand", "setting": "1 µM", "measurement": "remaining binding", "result": "95%"}
{"SMILES": "c1nc2c(Nc3ccc4c(c3)OCCO4)nc(Nc3ccc4c(c3)OCCO4)nc2[nH]1", "test": "enzyme activity, inhibitor", "setting": "10 µM", "measurement": "activity vs control", "result": "49%"}
{"SMILES": "COc1cc2ncnc(Nc3ccc(Oc4ccccc4)cc3C)c2cc1OC", "test": "enzyme activity, inhibitor", "setting": "1 µM", "measurement": "inhibition", "result": "0%"}
{"SMILES": "Nc1ncnc2occ(-c3ccc(NC(=O)Nc4cc(C(F)(F)F)ccc4F)cc3)c12", "test": "cell-free assay, inhibitor", "setting": "20 µM", "measurement": "remaining signal", "result": "13%"}
{"SMILES": "O=C(Nc1cnn(-c2csc(C(=O)NC3COC3)c2)c1)Nc1ccccc1Cl", "test": "enzyme activity, inhibitor", "setting": "5 µM", "measurement": "remaining activity", "result": "99.7%"}
{"SMILES": "CC(C)(O)[C@H]1CC[C@H](Nc2ccc3ncc(-c4cccc(C(F)(F)F)c4)n3n2)CC1", "test": "enzyme activity, inhibitor", "setting": "1 µM", "measurement": "remaining activity", "result": "102%"}
{"SMILES": "CCOCCn1cc(C(=O)Nc2ccc(-n3nc(-c4cccnc4)cc3C(F)(F)F)cn2)ccc1=O", "test": "cell-free assay, competition with immobilised ligand", "setting": "1 µM", "measurement": "remaining binding", "result": "90%"}
{"SMILES": "CC(C)(C)c1nc2c(s1)c1nc(N)ncc1c1ccc(NS(=O)(=O)c3c(F)cccc3F)c(F)c12", "test": "enzyme activity, inhibitor, radiometric", "setting": "1 µM", "measurement": "remaining activity", "result": "101%"}
{"SMILES": "O=c1nc(-c2ccccn2)sc2ccccc12", "test": "binding, competition with immobilised ligand", "setting": "1 µM", "measurement": "remaining binding", "result": "100%"}
{"SMILES": "O=C1Nc2ccc(Cl)cc2C1=Cc1cc(Cl)c(O)c(Cl)c1", "test": "cell-free assay", "setting": "0.5 µM", "measurement": "remaining signal", "result": "82.2%"}
{"SMILES": "CN(C)C(=O)Cn1cc(-c2nc([C@@](C)(c3ccc(-c4cnc(N)nc4)cc3)C3CC3)no2)cn1", "test": "cell-free assay, competition with immobilised ligand", "setting": "1 µM", "measurement": "remaining binding", "result": "77%"}
{"SMILES": "N#CCCc1ccc2c(c1)-c1[nH]c3ccc([N+](=O)[O-])cc3c1CC(=O)N2", "test": "cell-free assay", "setting": "0.5 µM", "measurement": "remaining signal", "result": "101%"}
